Measurements published in ChEMBL document CHEMBL1154820, “Synthesis, characterization and structure-activity relationship of novel N-phosphorylated E,E-3,5-bis(thienylidene)piperid-4-ones” (Eur J Med Chem, 2010).

Key:
A549 = assay: Cytotoxicity against human A549 cells after 72 hrs by MTT assay; type: functional, cell-based
Outline: (§1)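 Cells kept in RPMI-1640 with 10% FBS, 2 mM L-glutamine and gentamicin; seeded at 1×10⁴ cells/well, attached overnight at 37 °C, 5% CO₂. Compounds dissolved in DMSO, diluted into FBS-free medium, tested at […], 10⁻⁵, 10⁻⁶, 10⁻⁷ M in triplicate for 72 h. MTT (5 mg/ml) added for 3 h at 37 °C, formazan dissolved in DMSO, OD read at 590 nm; viability loss versus untreated controls, IC50 read graphically; melphalan as positive control.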

SK-OV-3 = assay: Cytotoxicity against human Scov3 cells after 72 hrs by MTT assay; type: functional, cell-based; outline: as §1
[1] = Cytotoxicity against human Caov3 cells after 72 hrs by MTT assay; type: functional, cell-based, Caov-3; outline: as §1
[2] = Homo sapiens, A549, 72 h, read-out: IC50
[3] = Homo sapiens, SK-OV-3, 72 h, read-out: IC50
[4] = Homo sapiens, Caov-3, 72 h, read-out: IC50

| SMILES | IC50 (A549; a549) | IC50 (SK-OV-3; sk-ov-3) | IC50 ([1]; caov-3) | IC50 (A549; [2]) [µM] | IC50 (SK-OV-3; [3]) [µM] | IC50 [1, 4] [µM] |
| --- | --- | --- | --- | --- | --- | --- |
| O=C1/C(=C/c2cccs2)CNC/C1=C\c1cccs1 | Non-toxic | Non-toxic | Non-toxic | – | – | – |
| CN1C/C(=C/c2cccs2)C(=O)/C(=C/c2cccs2)C1 | Non-toxic | Non-toxic | Non-toxic | – | – | – |
| CCOP(=O)(CCCN1C/C(=C\c2cccs2)C(=O)/C(=C/c2cccs2)C1)OCC | – | – | – | 30 | 40 | 40 |
| CCOP(=O)(CN1C/C(=C\c2cccs2)C(=O)/C(=C/c2cccs2)C1)OCC | – | – | – | 15 | 38 | 20 |
| CCOP(=O)(CCN1C/C(=C\c2cccs2)C(=O)/C(=C/c2cccs2)C1)OCC | – | – | – | 35 | 64 | 70 |
| CCOP(=O)(OCC)N1C/C(=C\c2cccs2)C(=O)/C(=C/c2cccs2)C1 | – | – | – | 27 | 30 | 26 |
| O=C1/C(=C/c2cccs2)CN(P(=O)(Oc2ccccc2)Oc2ccccc2)C/C1=C\c1cccs1 | – | – | – | 35 | 60 | 44 |
| CN1C/C(=C\c2cccs2)C(=O)/C(=C/c2cccs2)C1 | – | – | Non-toxic | 80 | 85 | – |
| N[C@@H](Cc1ccc(N(CCCl)CCCl)cc1)C(=O)O [MELPHALAN] | – | – | – | – | – | 50 |
